{"source": "ChEMBL document CHEMBL4613292", "about": "“5,6-Dihydroxypyrimidine Scaffold to Target HIV-1 Nucleocapsid Protein” (ACS Med Chem Lett, 2020)", "key": {"[1]": {"assay": "(§1) Inhibition of HIV1 Nucleocapsid protein (11 to 55 residues) assessed as reduction in NC-induced cTAR DNA destabilization by measuring intrinsic fluorescence using Alexa488-5'-cTAR-3'-Dabcyl oligonucleotide as substrate at 20 degree C incubated for 15 mins by fluorescence assay", "parameters": "species or system Human immunodeficiency virus 1", "method_in_brief": "(§2)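 Fluorescence NC-inhibition assay following destabilisation of cTAR DNA, the complement of the HIV-1 transactivation response element, dual-labelled with Alexa488 dye and Dabcyl quencher. NC protein at 1 μM, so the lowest measurable IC50 is 0.5 μM.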"}, "[2]": {"assay": "Cytotoxicity against human HeLa cells assessed as reduction in cell viability", "format": "cell-based"}, "[3]": {"assay": "Cytotoxicity against phytohemagglutinin and interleukin-2-stimulated human PBMC cells assessed as reduction in cell viability measured after 7 days by MTS assay", "format": "cell-based"}, "[4]": {"assay": "(§3) Selectivity index, ratio of CC50 for human HeLa cells assessed as reduction in cell viability to EC50 for wild-type HIV1 NL4-3 infected in human TZM-bl cells infected with supernatants from virus-infected human MT2 cells treated with compound for 48 to 72 hrs assessed as reduction in viral replication after 2 days by bright Glo-luciferase reporter gene assay based BiCycle assay", "format": "toxicity", "settings": "read-out: Ratio CC50/EC50; call rule not given here", "method_in_brief": "(§4)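 Selectivity index is CC50 from the respective cytotoxicity assay (HeLa or PBMC) divided by EC50 from the two-round MT-2/TZM-bl NL4-3 assay.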"}, "[5]": {"system": "Human immunodeficiency virus 1", "assay": "as §3, with “Antiviral activity against” for “Selectivity index, ratio of CC50 for human HeLa cells assessed as reduction in cell viability to EC50 for”", "format": "functional, organism-based", "settings": "Human immunodeficiency virus 1, NL4-3, TZM", "method_in_brief": "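Two-round cell assay over the full replication cycle: MT-2 T cells are infected with wild-type reference strain NL4-3 in the first round, and reporter TZM-bl cells are infected in the second round. Values are given as mean ± deviation.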"}, "[6]": {"assay": "Selectivity index, ratio of CC50 for human PBMC cells stimulated with phytohemagglutinin and interleukin-2 assessed as reduction in cell viability measured after 7 days by MTS assay to EC50 for wild-type HIV1 NL4-3 infected in human TZM-bl cells infected with supernatants from virus-infected human MT2 cells treated with compound for 48 to 72 hrs assessed as reduction in viral replication after 2 days by bright Glo-luciferase reporter gene assay based BiCycle assay", "format": "toxicity", "settings": "read-out: Ratio CC50/EC50", "method_in_brief": "as §4"}, "[7]": {"system": "Human immunodeficiency virus 1", "assay": "as §1", "method_in_brief": "as §2"}}, "data": [{"compound": "CC(Cc1ccc(O)c(O)c1)C(C)Cc1ccc(O)c(O)c1", "note": "(stereo not drawn) [NORDIHYDROGUAIARETIC ACID]", "values": [{"measurement": "IC50", "setting": "[1]; read-out: IC50", "value": 26, "unit": "µM"}]}, {"compound": "O=C(NCC1CCCCC1)c1nc(-c2cccnc2)nc(O)c1O", "values": [{"measurement": "IC50", "setting": "[1]", "value": "Not Active"}]}, {"compound": "CC(Cc1nc(-c2ccc(O)c(O)c2)cs1)n1cc(Cl)cn1", "note": "(stereo not drawn)", "values": [{"measurement": "IC50", "setting": "[1]; read-out: IC50", "value": 110, "unit": "µM"}]}, {"compound": "CN(CC1CCCCC1)C(=O)c1nc(-c2ccccn2)nc(O)c1O", "values": [{"measurement": "IC50", "setting": "[1]", "value": "Not Active"}]}, {"compound": "Cc1ccnc(-c2nc(O)c(O)c(C(=O)N[C@@H](C)C3CCCCC3)n2)c1", "values": [{"measurement": "IC50", "setting": "[1]; read-out: IC50", "value": 41, "unit": "µM"}]}, {"compound": "O=C(NCCC1CCCCC1)c1nc(-c2ccccn2)nc(O)c1O", "values": [{"measurement": "CC50", "setting": "[2]", "value": 4.2, "unit": "µM"}, {"measurement": "CC50 at 168 h", "setting": "[3]", "value": 11, "unit": "µM"}, {"measurement": "selectivity ratio", "setting": "[4]", "value": 2}, {"measurement": "EC50", "setting": "[5]", "value": 2.3, "unit": "µM"}, {"measurement": "selectivity ratio at 7 days", "setting": "[6]", "value": 5}, {"measurement": "IC50", "setting": "[1]; read-out: IC50", "value": 38, "unit": "µM"}]}, {"compound": "C[C@@H](NC(=O)c1nc(-c2cccc(C(F)(F)F)n2)nc(O)c1O)C1CCCCC1", "values": [{"measurement": "IC35", "setting": "[7]", "value": 20, "unit": "µM"}]}, {"compound": "Cc1cccnc1-c1nc(O)c(O)c(C(=O)N[C@H](C)C2CCCCC2)n1", "values": [{"measurement": "IC50", "setting": "[1]; read-out: IC50", "value": 21, "unit": "µM"}]}, {"compound": "CC(C)(C)c1nc(O)c(O)c(C(=O)NCC2CCCCC2)n1", "values": [{"measurement": "IC50", "setting": "[1]", "value": "Not Active"}]}, {"compound": "O=C(NCC1CCCCC1)c1nc(-c2ccccc2)nc(O)c1O", "values": [{"measurement": "IC50", "setting": "[1]", "value": "Not Active"}]}, {"compound": "CCNC(=O)c1nc(-c2ccccn2)nc(O)c1O", "values": [{"measurement": "IC50", "setting": "[1]", "value": "Not Active"}]}, {"compound": "C[C@@H](NC(=O)c1nc(-c2ccc(C(F)(F)F)cn2)nc(O)c1O)C1CCCCC1", "values": [{"measurement": "IC50", "setting": "[1]; read-out: IC50", "value": 23, "unit": "µM"}]}, {"compound": "O=C(NC1CCCCC1)c1nc(-c2ccccn2)nc(O)c1O", "values": [{"measurement": "IC50", "setting": "[1]; read-out: IC50", "value": 300, "unit": "µM"}]}]}
